According to ChEMBL document CHEMBL1799931, “Synthesis, evaluation and metabolic studies of radiotracers containing a 4-(4-[18F]-fluorobenzyl)piperidin-1-yl moiety for the PET imaging of NR2B NMDA receptors” (Eur J Med Chem, 2011):
Values belong to the compound of their own block, whether it stands above or below them.

Legend:
[1] = Inhibition of alpha-adrenergic receptor
[2] = target: Voltage-gated inwardly rectifying potassium channel KCNH2 (Homo sapiens, UniProt Q12809); test: Inhibition of human ERG potassium channel
[3] = target: T1, Glutamate NMDA receptor; GRIN1/GRIN2B (Homo sapiens, UniProt Q05586+Q13224); test: Antagonist activity against NR1a/NR2B receptor transfected in human HEK293 cells assessed as inhibition of NMDA-induced Ca2+ influx; format: functional, cell-based
[4] = target: Glutamate NMDA receptor; GRIN1/GRIN2A (Homo sapiens) (UniProt Q05586+Q12879); test: Antagonist activity against NR1a/NR2A receptor transfected in human HEK293 cells assessed as inhibition of NMDA-induced Ca2+ influx at 10 uM; format: functional, cell-based
Procedure, shortened: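 HEK293 cells co-transfected 1:1 with NR1-1a plus NR2A-GFP or NR2B-GFP, D-APV (100 µM) after transfection, used at 24 h. Cells loaded with Fura-2/AM 45 min at 37 °C, then held in HBBSS with glycine, pH 7.45, at room temperature under perfusion. NMDA 100 µM for 30 s; ligands applied 60 s before and during.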

[5] = test system: Plasma; test: Metabolic stability of the compound in rat plasma after 30 mins; format: ADME, cell-free; conditions: 0.5 h
Procedure, shortened: (§1)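 Rat plasma or liver homogenate (0.450 mL) spiked with ligand at 5-200 mg/L. Samples were deproteinized with acetonitrile immediately or after 30 min at 37 °C, then analysed by HPLC in triplicate injections.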

[6] = test system: Liver; test: Metabolic stability of the compound in rat liver homogenate after 30 mins; format: ADME, tissue-based; conditions: tissue homogenate, 0.5 h; procedure, shortened: as §1
[7] = test system: Mus musculus; test: Analgesic activity in po dosed mouse assessed as licking behavior measured after 20 to 25 mins by formalin test; format: functional, organism-based
[8] = target: T1, Glutamate NMDA receptor; GRIN1/GRIN2B; test: Displacement of [3H]-Ro-256981 from recombinant NR1/NR2B receptor; format: protein-complex assay
[9] = test system: Muscle tissue; test: Biodistribution in Sprague-Dawley rat muscle at 3.2 to 18.6 MBq, iv after 120 mins by micro PET analysis; format: ADME, organism-based; conditions: in vivo, 2 h
Procedure, shortened: (§2)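 Male Sprague-Dawley rats (235-310 g) under isoflurane got 18F radiotracer (3.2-18.6 MBq) by tail-vein catheter, n = 3. Dynamic microPET scan for 120 min, then ex vivo tissue counting at 120 min post-injection. Values are %ID/g ± SEM.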

[10] = Biodistribution in Sprague-Dawley rat fat at 3.2 to 18.6 MBq, iv after 120 mins by micro PET analysis; format: ADME, organism-based, Adipose tissue; conditions: in vivo, 2 h; procedure, shortened: as §2
[11] = test system: Brain; test: Biodistribution in Sprague-Dawley rat brain at 3.2 to 18.6 MBq, iv after 120 mins by micro PET analysis; format: ADME, organism-based; conditions: in vivo, 2 h; procedure, shortened: as §2
[12] = test system: Bone; test: Biodistribution in Sprague-Dawley rat bone at 3.2 to 18.6 MBq, iv after 120 mins by micro PET analysis; format: ADME, organism-based, Bone element; conditions: in vivo, 2 h; procedure, shortened: as §2
[13] = test system: Rattus norvegicus; test: Biodistribution in Sprague-Dawley rat cartilage at 3.2 to 18.6 MBq, iv after 120 mins by micro PET analysis; format: ADME, organism-based, Cartilage tissue; conditions: in vivo, 2 h; procedure, shortened: as §2
[14] = test system: Thymus; test: Biodistribution in Sprague-Dawley rat thymus at 3.2 to 18.6 MBq, iv after 120 mins by micro PET analysis; format: ADME, organism-based; conditions: in vivo, 2 h; procedure, shortened: as §2
[15] = Metabolic stability in Sprague-Dawley rat plasma assessed as half life by radio thin layer chromatography analysis; format: ADME, cell-free
Procedure, shortened: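 Anesthetized male Sprague-Dawley rats (235-330 g) given radiotracer (3.2-15.1 MBq). Femoral arterial blood was sampled over 90 min and plasma gamma-counted. Plasma was diluted with acetonitrile, centrifuged and run on silica radio-TLC with cold reference, giving parent and radiometabolite fractions.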

[16] = test system: Lung; test: Biodistribution in Sprague-Dawley rat lung at 3.2 to 18.6 MBq, iv after 120 mins by micro PET analysis; format: ADME, organism-based; conditions: in vivo, 2 h; procedure, shortened: as §2
[17] = test system: Heart; test: Biodistribution in Sprague-Dawley rat heart at 3.2 to 18.6 MBq, iv after 120 mins by micro PET analysis; format: ADME, organism-based; conditions: in vivo, 2 h; procedure, shortened: as §2
[18] = test system: Pancreas; test: Biodistribution in Sprague-Dawley rat pancreas at 3.2 to 18.6 MBq, iv after 120 mins by micro PET analysis; format: ADME, organism-based; conditions: in vivo, 2 h; procedure, shortened: as §2
[19] = test system: Liver; test: Biodistribution in Sprague-Dawley rat liver at 3.2 to 18.6 MBq, iv after 120 mins by micro PET analysis; format: ADME, organism-based; conditions: in vivo, 2 h; procedure, shortened: as §2
[20] = test system: Spleen; test: Biodistribution in Sprague-Dawley rat spleen at 3.2 to 18.6 MBq, iv after 120 mins by micro PET analysis; format: ADME, organism-based; conditions: in vivo, 2 h; procedure, shortened: as §2
[21] = test system: Kidney; test: Biodistribution in Sprague-Dawley rat kidney at 3.2 to 18.6 MBq, iv after 120 mins by micro PET analysis; format: ADME, organism-based; conditions: in vivo, 2 h; procedure, shortened: as §2
[22] = Biodistribution in Sprague-Dawley rat urine at 3.2 to 18.6 MBq, iv after 120 mins by micro PET analysis; format: ADME, organism-based; conditions: in vivo, 2 h; procedure, shortened: as §2
[23] = test system: Rattus norvegicus; test: Biodistribution in Sprague-Dawley rat bladder at 3.2 to 18.6 MBq, iv after 120 mins by micro PET analysis; format: ADME, organism-based, Urinary bladder; conditions: in vivo, 2 h; procedure, shortened: as §2
[24] = test system: Intestine; test: Biodistribution in Sprague-Dawley rat intestine at 3.2 to 18.6 MBq, iv after 120 mins by micro PET analysis; format: ADME, organism-based; conditions: in vivo, 2 h; procedure, shortened: as §2
[25] = test system: Hippocampus; test: Biodistribution in Sprague-Dawley rat hippocampus at 3.2 to 18.6 MBq, iv after 120 mins by micro PET analysis; conditions: in vivo, 2 h
[26] = test system: Cerebellum; test: Biodistribution in Sprague-Dawley rat cerebellum at 3.2 to 18.6 MBq, iv after 120 mins by micro PET analysis; conditions: in vivo, 2 h
[27] = Mus musculus, po, read-out: ED50

T1 sequence (Q13224 whole entry, other chains not shown): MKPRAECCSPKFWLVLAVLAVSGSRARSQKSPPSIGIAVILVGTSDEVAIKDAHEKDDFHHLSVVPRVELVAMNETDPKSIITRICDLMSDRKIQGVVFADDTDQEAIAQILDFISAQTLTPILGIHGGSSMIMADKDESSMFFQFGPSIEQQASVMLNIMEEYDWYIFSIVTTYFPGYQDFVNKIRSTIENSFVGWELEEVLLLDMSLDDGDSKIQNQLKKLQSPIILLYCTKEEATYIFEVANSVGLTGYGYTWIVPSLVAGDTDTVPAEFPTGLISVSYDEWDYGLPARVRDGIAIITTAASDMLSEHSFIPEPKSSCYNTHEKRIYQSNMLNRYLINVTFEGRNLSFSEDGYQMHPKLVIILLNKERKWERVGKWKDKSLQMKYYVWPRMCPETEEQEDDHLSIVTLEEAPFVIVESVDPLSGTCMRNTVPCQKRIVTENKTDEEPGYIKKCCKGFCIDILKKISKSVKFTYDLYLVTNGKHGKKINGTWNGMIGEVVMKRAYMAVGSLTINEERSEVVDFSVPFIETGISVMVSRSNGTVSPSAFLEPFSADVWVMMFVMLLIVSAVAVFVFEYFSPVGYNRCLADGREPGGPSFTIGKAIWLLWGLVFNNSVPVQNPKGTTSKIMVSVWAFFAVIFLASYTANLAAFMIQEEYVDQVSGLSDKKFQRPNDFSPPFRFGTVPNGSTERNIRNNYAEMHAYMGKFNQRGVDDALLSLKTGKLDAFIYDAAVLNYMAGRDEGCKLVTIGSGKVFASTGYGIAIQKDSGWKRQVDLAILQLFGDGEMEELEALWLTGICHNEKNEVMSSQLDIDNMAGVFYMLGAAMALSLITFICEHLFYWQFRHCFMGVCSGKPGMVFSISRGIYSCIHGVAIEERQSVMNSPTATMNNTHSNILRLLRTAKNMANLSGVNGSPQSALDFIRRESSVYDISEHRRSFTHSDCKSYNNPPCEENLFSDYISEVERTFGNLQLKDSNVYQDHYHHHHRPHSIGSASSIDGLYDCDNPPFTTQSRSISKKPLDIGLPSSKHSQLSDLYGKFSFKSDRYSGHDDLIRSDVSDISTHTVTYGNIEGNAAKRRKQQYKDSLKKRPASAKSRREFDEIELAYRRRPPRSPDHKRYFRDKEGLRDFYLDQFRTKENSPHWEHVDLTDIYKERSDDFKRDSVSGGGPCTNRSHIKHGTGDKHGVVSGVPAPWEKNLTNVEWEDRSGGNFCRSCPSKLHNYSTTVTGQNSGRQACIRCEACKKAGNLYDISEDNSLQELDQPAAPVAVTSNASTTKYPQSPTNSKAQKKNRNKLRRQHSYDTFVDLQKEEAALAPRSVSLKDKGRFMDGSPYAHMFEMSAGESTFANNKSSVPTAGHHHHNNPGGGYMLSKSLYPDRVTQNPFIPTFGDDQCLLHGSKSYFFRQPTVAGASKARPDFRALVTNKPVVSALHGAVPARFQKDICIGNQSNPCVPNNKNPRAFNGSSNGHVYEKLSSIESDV
Sequence of Voltage-gated inwardly rectifying potassium channel KCNH2 (Q12809 whole entry): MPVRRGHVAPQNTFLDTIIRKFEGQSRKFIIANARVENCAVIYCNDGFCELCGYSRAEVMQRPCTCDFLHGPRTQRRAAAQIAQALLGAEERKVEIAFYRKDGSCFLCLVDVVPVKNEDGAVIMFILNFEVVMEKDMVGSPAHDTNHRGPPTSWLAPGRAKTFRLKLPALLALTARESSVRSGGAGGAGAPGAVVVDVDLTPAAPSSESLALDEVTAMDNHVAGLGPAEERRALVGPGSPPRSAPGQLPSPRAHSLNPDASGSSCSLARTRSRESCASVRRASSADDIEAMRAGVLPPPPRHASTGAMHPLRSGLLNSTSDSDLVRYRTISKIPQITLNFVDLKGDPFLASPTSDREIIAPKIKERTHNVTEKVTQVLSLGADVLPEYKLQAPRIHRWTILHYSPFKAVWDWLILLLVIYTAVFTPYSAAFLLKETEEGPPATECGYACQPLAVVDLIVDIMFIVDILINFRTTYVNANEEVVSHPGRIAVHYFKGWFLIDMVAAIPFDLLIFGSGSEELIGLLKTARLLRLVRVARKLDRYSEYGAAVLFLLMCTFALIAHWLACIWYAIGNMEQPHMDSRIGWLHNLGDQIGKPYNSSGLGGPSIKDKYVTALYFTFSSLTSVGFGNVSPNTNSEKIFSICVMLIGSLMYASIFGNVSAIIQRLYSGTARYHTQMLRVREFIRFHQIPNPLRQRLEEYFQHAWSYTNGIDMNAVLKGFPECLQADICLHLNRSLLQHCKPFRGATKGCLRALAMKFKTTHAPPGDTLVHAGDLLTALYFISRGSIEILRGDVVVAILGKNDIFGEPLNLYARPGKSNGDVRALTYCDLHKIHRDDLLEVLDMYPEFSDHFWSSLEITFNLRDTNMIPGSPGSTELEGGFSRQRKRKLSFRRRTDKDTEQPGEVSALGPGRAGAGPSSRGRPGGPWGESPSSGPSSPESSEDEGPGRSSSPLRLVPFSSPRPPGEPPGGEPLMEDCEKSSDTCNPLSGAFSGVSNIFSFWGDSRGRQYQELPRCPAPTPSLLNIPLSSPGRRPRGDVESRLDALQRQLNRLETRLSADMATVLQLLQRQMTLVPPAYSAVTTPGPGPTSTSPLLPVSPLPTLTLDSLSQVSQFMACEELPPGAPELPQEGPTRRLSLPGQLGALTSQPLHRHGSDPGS

IC50 [1]: 620 nM
IC50 [3]: 47.3 nM
inhibition [4]: 10.5%
Stability [5]: Stable
Stability [6]: Stable
Structure (SMILES): Oc1ccc2[nH]c(CN3CCC(Cc4ccc(F)cc4)CC3)nc2c1
IP [2]: 500 nM

IC50 [8]: 4 nM
Structure (SMILES): O=C(Nc1ccc2nc(O)oc2c1)C(=O)N1CCC(Cc2ccccc2)CC1
ED50 [7, 27]: 0.5 mg/kg

Drug uptake [9]: 0.069 % ID/g
Drug uptake [10]: 0.056 % ID/g
Drug uptake [11]: 0.054 % ID/g
Drug uptake [12]: 0.397 % ID/g
Drug uptake [13]: 0.776 % ID/g
Drug uptake [14]: 0.057 % ID/g
half-life [15]: 50 min
Drug uptake [16]: 0.132 % ID/g
Drug uptake [17]: 0.076 % ID/g
Drug uptake [18]: 0.08 % ID/g
Drug uptake [19]: 1.365 % ID/g
Drug uptake [20]: 0.169 % ID/g
Drug uptake [21]: 0.377 % ID/g
Drug uptake [22]: 3.237 % ID/g
Drug uptake [23]: 0.175 % ID/g
Drug uptake [24]: 0.107 % ID/g
Drug uptake [25]: 0.064 % ID/g
Drug uptake [26]: 0.046 % ID/g
Structure (SMILES): O=C(Nc1ccc2[nH]c(=O)oc2c1)C(=O)N1CCC(Cc2ccc([18F])cc2)CC1

inhibition [4]: 10.1%
Structure (SMILES): O=C(Nc1ccc2nc(O)oc2c1)C(=O)N1CCC(Cc2ccc(F)cc2)CC1 [RADIPRODIL]
ED50 [7, 27]: 7.7 mg/kg

IC50 [3]: 840 nM
inhibition [4]: 13.2%
Structure (SMILES): O=C(Nc1ccc2[nH]c(=O)sc2c1)C(=O)N1CCC(Cc2ccc(F)cc2)CC1

IC50 [8]: 6 nM
IC50 [3]: 69.9 nM
Stability [5]: Stable
Stability [6]: Stable
Structure (SMILES): O=C(Nc1ccc2[nH]c(=O)oc2c1)C(=O)N1CCC(Cc2ccc(F)cc2)CC1 [RADIPRODIL]

IC50 [8]: 5 nM
Structure (SMILES): O=C(Nc1ccc2[nH]c(O)nc2c1)C(=O)N1CCC(Cc2ccc(F)cc2)CC1
ED50 [7, 27]: 0.5 mg/kg

Structure (SMILES): O=C(Nc1ccc2nc(O)sc2c1)C(=O)N1CCC(Cc2ccccc2)CC1
ED50 [7]: 0.5 mg/kg

inhibition [4]: 22.3%
Structure (SMILES): CC(C(O)c1ccc(O)cc1)N1CCC(Cc2ccccc2)CC1 (stereo not drawn)
